Experimental data taken from ChEMBL document CHEMBL1156937, “3'-[4-Aryl-(1,2,3-triazol-1-yl)]-3'-deoxythymidine analogues as potent and selective inhibitors of human mitochondrial thymidine kinase” (J Med Chem, 2010).

How the values were obtained:
[1] = target: T1, Thymidine kinase, cytosolic (Homo sapiens, UniProt P04183); experiment: Inhibition of human recombinant cytosolic thymidine kinase 1 assessed as inhibition of [methyl-3H]dThd phosphorylation after 30 mins by scintillation counting
T1 sequence (P04183 whole entry): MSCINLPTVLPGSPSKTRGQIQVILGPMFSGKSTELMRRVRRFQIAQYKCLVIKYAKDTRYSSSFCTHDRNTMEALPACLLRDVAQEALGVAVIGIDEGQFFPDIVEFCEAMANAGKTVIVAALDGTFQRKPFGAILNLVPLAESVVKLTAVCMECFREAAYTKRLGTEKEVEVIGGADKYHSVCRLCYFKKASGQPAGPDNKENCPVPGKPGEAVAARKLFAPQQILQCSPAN
Outline: (§1)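 Recombinant enzyme in 50 mM Tris/HCl pH 8.0, 2.5 mM MgCl2, 10 mM DTT, 0.5 mM CHAPS, 3 mg/mL BSA, 2.5 mM ATP and 1 μM [methyl-3H]dThd. Inhibitor at 5-fold dilutions; 37 °C for 30 min, within the linear range. Reaction spotted on DE-81 filter disks, which were washed in 1 mM ammonium formate, water and ethanol. Radioactivity counted by scintillation. IC50 is the concentration halving dThd phosphorylation.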

[2] = target: T2, Thymidine kinase 2, mitochondrial (Homo sapiens, UniProt O00142); experiment: Inhibition of human recombinant mitochondrial thymidine kinase 2 assessed as inhibition of [methyl-3H]dThd phosphorylation after 30 mins by scintillation counting; outline: as §1
T2 sequence (O00142 whole entry): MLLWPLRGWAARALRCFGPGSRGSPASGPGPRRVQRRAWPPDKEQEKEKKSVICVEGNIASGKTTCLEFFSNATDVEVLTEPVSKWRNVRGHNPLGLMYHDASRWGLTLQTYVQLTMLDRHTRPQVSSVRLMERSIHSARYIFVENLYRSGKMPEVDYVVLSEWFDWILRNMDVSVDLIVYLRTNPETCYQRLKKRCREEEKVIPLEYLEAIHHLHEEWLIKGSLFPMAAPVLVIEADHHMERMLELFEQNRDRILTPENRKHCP

Deoxynucleoside kinase = target: T3, Deoxynucleoside kinase (Drosophila melanogaster, UniProt Q9XZT6); experiment: Inhibition of Drosophila melanogaster multifunctional deoxynucleoside kinase assessed as inhibition of [methyl-3H]dThd phosphorylation after 30 mins by scintillation counting; outline: as §1
T3 sequence (Q9XZT6 whole entry): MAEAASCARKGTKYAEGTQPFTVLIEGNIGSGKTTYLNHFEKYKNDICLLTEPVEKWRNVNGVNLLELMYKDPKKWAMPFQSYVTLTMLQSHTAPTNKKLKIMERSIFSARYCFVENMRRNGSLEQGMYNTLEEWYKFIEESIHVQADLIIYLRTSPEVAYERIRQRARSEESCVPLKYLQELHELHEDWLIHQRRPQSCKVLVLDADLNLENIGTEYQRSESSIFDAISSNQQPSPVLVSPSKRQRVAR

[3] = Inhibition of Varicella zoster virus thymidine kinase assessed as inhibition of [methyl-3H]dThd phosphorylation after 30 mins by scintillation counting; parameters: species or system Human alphaherpesvirus 3; outline: as §1
Thymidine kinase = target: T4, Thymidine kinase (Human alphaherpesvirus 1, UniProt Q9QNF7); experiment: Inhibition of HSV1 thymidine kinase assessed as inhibition of [methyl-3H]dThd phosphorylation after 30 mins by scintillation counting; outline: as §1
T4 sequence (Q9QNF7 whole entry): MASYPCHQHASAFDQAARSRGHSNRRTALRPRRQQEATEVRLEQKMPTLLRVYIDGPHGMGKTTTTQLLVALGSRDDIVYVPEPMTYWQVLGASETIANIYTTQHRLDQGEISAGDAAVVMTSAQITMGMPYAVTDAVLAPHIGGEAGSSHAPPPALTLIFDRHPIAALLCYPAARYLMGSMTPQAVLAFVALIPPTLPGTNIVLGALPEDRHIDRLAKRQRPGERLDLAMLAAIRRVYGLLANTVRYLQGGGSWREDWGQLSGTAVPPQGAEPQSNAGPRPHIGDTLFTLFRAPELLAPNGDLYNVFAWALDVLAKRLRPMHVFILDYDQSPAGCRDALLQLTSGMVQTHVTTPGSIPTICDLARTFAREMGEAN

Homo sapiens = species on record: Homo sapiens; experiment: Selectivity ratio of IC50 for human recombinant cytosolic thymidine kinase 1 to IC50 for human recombinant mitochondrial thymidine kinase 2
[4] = target: T2, Thymidine kinase 2, mitochondrial; experiment: Competitive inhibition of human recombinant mitochondrial thymidine kinase 2 using ATP as substrate by Lineweaver-Burke plotting; settings: in the assay text read “using thymidine as substrate” for “using ATP as substrate”
Outline: (§2)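 Purified recombinant TK-2 in the same radiometric filter-binding assay. For dThd-varied kinetics, dThd was 0.4–5 μM with ATP saturating at 2.5 mM. For ATP-varied kinetics, ATP was 5–100 μM with dThd saturating at 20 μM. Km, Ki and inhibition mode were derived from Lineweaver-Burk plots.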

[5] = target: T2, Thymidine kinase 2, mitochondrial; experiment: Uncompetitive inhibition of human recombinant mitochondrial thymidine kinase 2 using thymidine as substrate by Lineweaver-Burke plotting; settings: in the assay text read “using ATP as substrate” for “using thymidine as substrate”; outline: as §2
[6] = target: T2, Thymidine kinase 2, mitochondrial; experiment: Inhibition of thymidine kinase 2

Compound Cc1cn([C@H]2C[C@H](NC(=S)Nc3ccc(Cl)c(C(F)(F)F)c3)[C@@H](COC(c3ccccc3)(c3ccccc3)c3ccccc3)O2)c(=O)[nH]c1=O has an IC50 [1] of over 500 µM, an IC50 [2] of over 500 µM and an IC50 (Deoxynucleoside kinase) of over 500 µM. It also gave an IC50 [3] of over 500 µM and an IC50 (Thymidine kinase) of over 500 µM.
For Cc1cn([C@H]2C[C@H](n3cc(Cc4ccccc4)nn3)[C@@H](CO)O2)c(=O)[nH]c1=O, the IC50 [1] was 318 µM, the IC50 [2] was 0.3 µM and the IC50 (Deoxynucleoside kinase) was 3.9 µM. It also gave an IC50 [3] of 6.4 µM and an IC50 (Thymidine kinase) of 158 µM.
In the case of Cc1cn([C@H]2C[C@H](n3cc(CC4CCCC4)nn3)[C@@H](CO)O2)c(=O)[nH]c1=O, the IC50 [1] is reported as 177 µM, the IC50 [2] is reported as 0.15 µM and the IC50 (Deoxynucleoside kinase) is reported as 3 µM. It also gave an IC50 [3] of 3.1 µM and an IC50 (Thymidine kinase) of 48 µM.
Compound Cc1cn([C@H]2C[C@H](NC(=S)Nc3ccc(Cl)c(C(F)(F)F)c3)[C@@H](CO)O2)c(=O)[nH]c1=O has an IC50 [1] of 316 µM, an IC50 [2] of 0.15 µM and a Ratio IC50 (Homo sapiens) of 2100.
For O=c1[nH]c(=O)n([C@H]2C[C@H](n3cc(-c4ccc(Cl)cc4)nn3)[C@@H](CO)O2)cc1/C=C/Br, the IC50 [1] was over 500 µM, the IC50 [2] was 0.036 µM and the IC50 (Deoxynucleoside kinase) was 0.46 µM. For the same compound, the IC50 [3] was 1.7 µM, the Ki [4] was 0.012 µM and the Ki [5] was 0.41 µM. It also gave a Ratio IC50 (Homo sapiens) of over 14000 and an IC50 (Thymidine kinase) of 4.5 µM.
Work on O=c1[nH]c(=O)n([C@H]2C[C@H](n3cc(-c4ccccc4)nn3)[C@@H](CO)O2)cc1/C=C/Br yielded an IC50 [1] of over 500 µM, an IC50 [2] of 0.25 µM and an IC50 (Deoxynucleoside kinase) of 2.9 µM. The IC50 [3] was 3.7 µM and the IC50 (Thymidine kinase) was 36 µM.
Cc1cn([C@H]2C[C@H](n3cc(-c4ccccc4)nn3)[C@@H](CO)O2)c(=O)[nH]c1=O showed an IC50 [1] of 54 µM, an IC50 [2] of 0.32 µM and an IC50 (Deoxynucleoside kinase) of 2.2 µM. For the same compound, the IC50 [3] was 2.5 µM and the IC50 (Thymidine kinase) was 28 µM.
CCCCc1cn([C@H]2C[C@H](n3cc(C)c(=O)[nH]c3=O)O[C@@H]2CO)nn1 gave an IC50 [1] of 366 µM, an IC50 [2] of 0.23 µM and an IC50 (Deoxynucleoside kinase) of 4.1 µM. The IC50 [3] was 4.3 µM and the IC50 (Thymidine kinase) was 95 µM.
Compound CNC(=O)c1ccc(C(OCCCCCCCCn2cc(C)c(=O)[nH]c2=O)(c2ccccc2)c2ccccc2)cc1 has an IC50 [6] of 0.4 µM.
With CCCCCC(=O)N[C@H]1C[C@H](n2cc(C)c(=O)[nH]c2=O)O[C@@H]1CO the Ki [6] was 0.15 µM.
In the case of Cc1cn([C@H]2C[C@H](n3nncc3-c3ccc(Cl)cc3)[C@@H](CO)O2)c(=O)[nH]c1=O, the IC50 [1] is reported as 109 µM, the IC50 [2] is reported as 4 µM and the IC50 (Deoxynucleoside kinase) is reported as 30 µM. The IC50 (Thymidine kinase) was 392 µM.
In the case of O=c1[nH]c(=O)n([C@@H]2O[C@H](CO)[C@@H](O)C2O)cc1/C=C/Br (single isomer, unassigned) [SORIVUDINE], the Ki [6] is reported as 10.4 µM.
For Cc1cn([C@H]2C[C@H](n3cc(-c4ccc(Cl)c(Cl)c4)nn3)[C@@H](CO)O2)c(=O)[nH]c1=O, the IC50 [1] was 75 µM, the IC50 [2] was 0.042 µM and the IC50 (Deoxynucleoside kinase) was 0.99 µM. The IC50 [3] was 2.7 µM and the IC50 (Thymidine kinase) was 30 µM.
For Cc1cn([C@H]2C[C@H](n3nncc3-c3ccccc3)[C@@H](CO)O2)c(=O)[nH]c1=O, the IC50 [1] was at least 500 µM, the IC50 [2] was 1.1 µM and the IC50 (Deoxynucleoside kinase) was 17 µM. For the same compound, the IC50 [3] was 19 µM and the IC50 (Thymidine kinase) was 445 µM.
Compound Cc1cn([C@H]2C[C@H](n3ccnn3)[C@@H](CO)O2)c(=O)[nH]c1=O has an IC50 [1] of at least 500 µM, an IC50 [2] of 4.7 µM and an IC50 (Deoxynucleoside kinase) of 40 µM. It also gave an IC50 [3] of 15 µM and an IC50 (Thymidine kinase) of 212 µM.
Cc1cn([C@H]2C[C@H](n3cc(-c4ccc(Cl)cc4)nn3)[C@@H](CO)O2)c(=O)[nH]c1=O showed an IC50 [1] of 71 µM, an IC50 [2] of 0.046 µM and an IC50 (Deoxynucleoside kinase) of 1.8 µM. For the same compound, the IC50 [3] was 3.3 µM and the IC50 (Thymidine kinase) was 27 µM.
Cc1cn([C@H]2C[C@H](n3cc(-c4ccccn4)nn3)[C@@H](CO)O2)c(=O)[nH]c1=O showed an IC50 [1] of 316 µM, an IC50 [2] of 1.3 µM and an IC50 (Deoxynucleoside kinase) of 3.8 µM. The IC50 [3] was 3.1 µM and the IC50 (Thymidine kinase) was 46 µM.
